# Assay results reported in paper PMC7034990 (Science Advances, 2020).
# Columns and labels:
# [1] = target: ABC-C2 (multidrug resistance-associated protein 2) (Homo sapiens, UniProt Q92887); experiment: ABC transporter inhibition, ABC-C2; type: in vitro ADME; details: read-out: inhibition of ABC-C2
# [2] = test system: F508del/F508del cultured bronchial epithelia; experiment: Apical fluid pH measurement on CF bronchial epithelia; type: cell-based, human; details: 24 hours
# Method in brief: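 CF bronchial epithelia at air-liquid interface were treated 24 h with correctors or DMSO vehicle. The apical side then received 75 μl low-buffer modified PBS (pH 7.35) containing 100 μM CPT-cAMP and 1 μM VX-770, for 3 h at 37°C, 5% CO2. The recovered fluid was mixed with SNARF-1 (final 0.1 mg/ml), excited at 544 nm, and the 590/640 nm emission ratio converted to pH by calibration curve.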
# CFBE41o− cells = experiment: Cell viability panel; type: cell-based; details: 24 hr, positive controls celastrol or cytochalasin D
# Method in brief: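 CFBE41o− cells. Proliferation: 5000 cells/well; after 24 h, test compound at several concentrations or DMSO; tracked 24 h by high-content imaging. MTT: 50,000 cells/well; treated 24 h after plating; next day MTT 0.5 mg/ml final, 3 h at 37°C; absorbance at 560 nm. Cell death: 50,000 cells/well, treated 24 h, then Hoechst 33342 plus propidium iodide stain and high-content imaging.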
# [3] = test system: F508del/F508del bronchial epithelial cells; experiment: Short-circuit current recordings on primary CF bronchial epithelial cells; type: cell-based, human
# Method in brief: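 Primary bronchial epithelial cells came from lung-transplant bronchi and were differentiated on porous inserts, then kept 2–3 weeks under air-liquid culture. Correctors or DMSO were given in basolateral medium. Epithelia were mounted in a vertical diffusion chamber, bicarbonate saline (126 mM NaCl, 24 mM NaHCO3, 10 mM glucose) both sides, gassed 5% CO2:95% air, 37°C. Voltage was clamped and short-circuit current recorded. ENaC was blocked with amiloride (10 μM).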
# Sequence of ABC-C2 (multidrug resistance-associated protein 2) (Q92887 whole entry, species assumed): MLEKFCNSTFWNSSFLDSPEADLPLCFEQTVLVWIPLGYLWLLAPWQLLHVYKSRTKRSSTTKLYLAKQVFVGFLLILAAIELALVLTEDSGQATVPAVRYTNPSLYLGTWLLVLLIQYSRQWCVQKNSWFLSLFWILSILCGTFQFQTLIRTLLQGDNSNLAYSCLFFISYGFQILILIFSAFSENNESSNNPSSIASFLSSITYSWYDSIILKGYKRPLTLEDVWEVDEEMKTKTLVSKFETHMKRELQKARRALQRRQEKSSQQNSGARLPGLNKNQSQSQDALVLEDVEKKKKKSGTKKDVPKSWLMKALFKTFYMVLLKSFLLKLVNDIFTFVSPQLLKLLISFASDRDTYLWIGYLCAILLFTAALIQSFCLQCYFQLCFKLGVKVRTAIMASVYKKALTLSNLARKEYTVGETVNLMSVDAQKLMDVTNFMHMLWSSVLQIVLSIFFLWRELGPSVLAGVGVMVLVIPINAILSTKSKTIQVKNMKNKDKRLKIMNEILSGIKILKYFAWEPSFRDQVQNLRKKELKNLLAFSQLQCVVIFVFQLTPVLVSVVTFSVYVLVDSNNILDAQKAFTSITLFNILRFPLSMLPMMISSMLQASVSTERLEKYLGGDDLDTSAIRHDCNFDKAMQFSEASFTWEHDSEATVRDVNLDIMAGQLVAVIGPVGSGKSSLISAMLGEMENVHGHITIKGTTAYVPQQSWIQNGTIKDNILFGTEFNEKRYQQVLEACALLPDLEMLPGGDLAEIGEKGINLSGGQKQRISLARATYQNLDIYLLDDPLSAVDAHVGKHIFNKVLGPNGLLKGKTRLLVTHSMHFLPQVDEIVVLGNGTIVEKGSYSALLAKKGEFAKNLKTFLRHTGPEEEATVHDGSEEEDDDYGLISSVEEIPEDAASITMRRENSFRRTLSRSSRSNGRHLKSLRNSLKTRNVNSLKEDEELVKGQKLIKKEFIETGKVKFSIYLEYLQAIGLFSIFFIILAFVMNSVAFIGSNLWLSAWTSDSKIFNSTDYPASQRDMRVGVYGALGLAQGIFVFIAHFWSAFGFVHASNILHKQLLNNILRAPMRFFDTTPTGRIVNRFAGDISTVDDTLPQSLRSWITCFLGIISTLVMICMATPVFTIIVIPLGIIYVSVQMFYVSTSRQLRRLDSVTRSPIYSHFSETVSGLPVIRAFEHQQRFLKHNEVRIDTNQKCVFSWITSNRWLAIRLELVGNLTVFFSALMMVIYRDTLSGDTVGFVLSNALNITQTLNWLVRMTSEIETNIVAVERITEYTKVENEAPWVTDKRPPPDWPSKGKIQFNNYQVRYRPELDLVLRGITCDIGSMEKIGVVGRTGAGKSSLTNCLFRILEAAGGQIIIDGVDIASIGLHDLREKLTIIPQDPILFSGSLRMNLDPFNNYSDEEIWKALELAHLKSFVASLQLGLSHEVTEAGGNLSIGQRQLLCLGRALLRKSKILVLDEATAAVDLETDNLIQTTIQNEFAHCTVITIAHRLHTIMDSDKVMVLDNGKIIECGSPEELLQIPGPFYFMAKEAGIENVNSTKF
structure (smiles),measurement,setting,value
CN(C(=O)c1cccc(-n2nc(C(F)(F)F)c3c2[C@@H](Oc2ccc(C(=O)O)cc2)CCC3)c1)c1ccc2c(c1)OC(F)(F)O2 [ARN23765],inhibition at 10 µM,[1],27%
same,"pH of the apical fluid, combination of ARN23765 and 4172",[2]; ARN23765 10 nM plus 4172 10 μM,further increased pH to a level significantly higher than that measured with each corrector alone
same,"pH of the apical fluid, single corrector","[2]; ARN23765 10 nM, 4172 10 μM, versus control-treated cells",significant increase in pH
same,effect on cell viability,CFBE41o− cells,did not impair cell proliferation nor caused cell toxicity
same,effective concentrations lower compared to VX-809 and VX-661,[3],more than 5000 times
same,time after removal of the compound at which correction can be observed,[3],up to 36 hours
same,improvement in potency (EC50) with respect to VX-809 / presently available corrector drugs,[3]; F508del/F508del bronchial epithelial cells,more than 5000 fold
same,EC50,"[3]; Homo sapiens, Epithelial cell",0.038 nM
same,extent of rescue after 72 hours of treatment,[3]; VX-809 1 μM or ARN23765 1 nM for 72 hours,comparable to that of epithelia treated with these correctors for only 24 hours
same,F508del-CFTR rescue after 120 hours of treatment,"[3]; VX-809 1 μM or ARN23765 1 nM for 120 hours, compared to 72 hours",still maintained
same,rescue of F508del-CFTR function,"[3]; short-circuit current, CF primary bronchial epithelial cells, 24 hours",decreased at 1 μM
